System: NF-κB
Assay: NF-κB activation using THP1-Blue NF-κB cells
Format: cell-based, human
Conditions: for NF-κB induction in the presence of LPS (in words, Fig. 6): compared to compound 1; for NF-κB activity (in words, SAR text to Table 1): compound alone, 5 μM, 20h; for activation at 5 µM: Homo sapiens, 20 h, read-out: NF-κB SEAP Compound alone % Activation
Summary of the method: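 THP1-Blue NF-κB cells carry a stably integrated NF-κB-inducible SEAP. They were plated at 10^5 cells/well in RPMI with 10% FBS, penicillin, streptomycin and Normocin, then treated for 20 h with 5 μM test compound (0.5% DMSO final), alone or with LPS at 10 ng/mL. Supernatant SEAP was read colorimetrically at 630 nm. Signals were two-point normalized: baseline (vehicle or LPS) 100%, reference hit 200%.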

SMILES	NF-κB induction in the presence of LPS (in words, Fig. 6)	NF-κB activity (in words, SAR text to Table 1)	activation at 5 µM
C#CC1CCN(S(=O)(=O)c2ccc(C(=O)Nc3nc(-c4cc(N=[N+]=[N-])ccc4C)cs3)cc2)CC1 [Compound 69, N-(4-(5-azido-2-methylphenyl)thiazol-2-yl)-4-((4-ethynylpiperidin-1-yl)sulfonyl)benzamide]	perfect overlapping dose-response curve	–	–
Cc1cc(C)cc(-c2csc(NC(=O)c3ccc(S(=O)(=O)N4CCCCC4)cc3)n2)c1 [Compound 12o, N-(4-(3,5-dimethylphenyl)thiazol-2-yl)-4-(piperidin-1-ylsulfonyl)benzamide]	–	inactive	–
Cc1ccc(C)c(-c2csc(NC(=O)c3ccc(S(=O)(=O)N4CCNCC4)cc3)n2)c1 [Compound 54i, N-(4-(2,5-dimethylphenyl)thiazol-2-yl)-4-(piperazin-1-ylsulfonyl)benzamide]	–	inactive	–
C#CCN(C(=O)c1ccc(S(=O)(=O)N2CCCCC2)cc1)c1nc(-c2cc(C)ccc2C)cs1 [Compound 34d, N-(4-(2,5-dimethylphenyl)thiazol-2-yl)-4-(piperidin-1-ylsulfonyl)-N-(prop-2-yn-1-yl)benzamide]	–	inactive	–
CCCC1CCN(S(=O)(=O)c2ccc(C(=O)Nc3nc(-c4cc(C)ccc4Br)cs3)cc2)CC1 [Compound 55, N-(4-(2-bromo-5-methylphenyl)thiazol-2-yl)-4-((4-propylpiperidin-1-yl)sulfonyl)benzamide]	–	retained NF-κB activity	–
Cc1ccc(C)c(-c2csc(NC(=O)c3ccc(S(=O)(=O)N4CCCCC4)s3)n2)c1 [Compound 42c, N-(4-(2,5-dimethylphenyl)thiazol-2-yl)-5-(piperidin-1-ylsulfonyl)thiophene-2-carboxamide]	–	loss of activity	–
Cc1ccc(C)c(-c2csc(NC(=O)c3cccc(C(=O)N4CCCCC4)c3)n2)c1 [Compound 45d, N-(4-(2,5-dimethylphenyl)thiazol-2-yl)-3-(piperidine-1-carbonyl)benzamide]	–	none of these modifications at site E was tolerated	100%
CCSc1sc(NC(=O)c2ccc(S(=O)(=O)N3CCCCC3)cc2)nc1-c1cc(C)ccc1C [Compound 18k, N-(4-(2,5-dimethylphenyl)-5-(ethylthio)thiazol-2-yl)-4-(piperidin-1-ylsulfonyl)benzamide]	–	completely inactive	–
Cc1ccc(C)c(-c2csc(NC(=O)c3ccc(S(=O)(=O)N4CCCCC4)cn3)n2)c1 [Compound 42a, N-(4-(2,5-dimethylphenyl)thiazol-2-yl)-5-(piperidin-1-ylsulfonyl)picolinamide]	–	loss of activity	–
C#CC1CCN(S(=O)(=O)c2ccc(C(=O)Nc3nc(-c4cc(C)ccc4C)cs3)cc2)CC1 [Compound 68d, N-(4-(2,5-dimethylphenyl)thiazol-2-yl)-4-((4-ethynylpiperidin-1-yl)sulfonyl)benzamide]	modestly active	–	–
CCCC#Cc1sc(NC(=O)c2ccc(S(=O)(=O)N3CCC(CCC)CC3)cc2)nc1-c1cc(C)ccc1Br [Compound 61, N-(4-(2-bromo-5-methylphenyl)-5-(pent-1-yn-1-yl)thiazol-2-yl)-4-((4-propylpiperidin-1-yl)sulfonyl)benzamide]	–	significant loss of activity	–
Cc1ccc(C)c(-c2csc(N(C)C(=O)c3ccc(S(=O)(=O)N4CCCCC4)cc3)n2)c1 [Compound 34c, N-(4-(2,5-dimethylphenyl)thiazol-2-yl)-N-methyl-4-(piperidin-1-ylsulfonyl)benzamide]	–	inactive	–
CCc1csc(NC(=O)c2ccc(S(=O)(=O)N3CCCCC3)cc2)n1 [Compound 12h, N-(4-ethylthiazol-2-yl)-4-(piperidin-1-ylsulfonyl)benzamide]	–	None of these molecules had any NF-κB activity	100%
